Legend:
[1] = biological target: Receptor tyrosine-protein kinase erbB-2 (Homo sapiens, UniProt P04626); assay: Inhibition of recombinant ErbB-2 (unknown origin) after 10 mins by DELFIA/time-resolved fluorometry
Outline: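 Compound in DMSO, diluted in 25 mM HEPES pH 7.4, preincubated 10 min at room temperature with 12.5 ng recombinant ErbB-2. Reaction buffer with 20 mM HEPES, 2 mM MnCl₂, Na₃VO₄ and 1 mM DTT; 0.1 mM ATP–50 mM MgCl₂ added for 1 h. After washes, europium-labeled anti-phosphotyrosine antibody (400 ng) 1 h; enhancement solution, time-resolved fluorescence ex 340/em 615 nm. IC50 from percent-inhibition curves.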

[2] = biological target: Epidermal growth factor receptor (Homo sapiens, UniProt P00533); assay: Inhibition of recombinant EGFR (unknown origin) after 10 mins by DELFIA/time-resolved fluorometry
Epidermal growth factor receptor, sequence (P00533 whole entry): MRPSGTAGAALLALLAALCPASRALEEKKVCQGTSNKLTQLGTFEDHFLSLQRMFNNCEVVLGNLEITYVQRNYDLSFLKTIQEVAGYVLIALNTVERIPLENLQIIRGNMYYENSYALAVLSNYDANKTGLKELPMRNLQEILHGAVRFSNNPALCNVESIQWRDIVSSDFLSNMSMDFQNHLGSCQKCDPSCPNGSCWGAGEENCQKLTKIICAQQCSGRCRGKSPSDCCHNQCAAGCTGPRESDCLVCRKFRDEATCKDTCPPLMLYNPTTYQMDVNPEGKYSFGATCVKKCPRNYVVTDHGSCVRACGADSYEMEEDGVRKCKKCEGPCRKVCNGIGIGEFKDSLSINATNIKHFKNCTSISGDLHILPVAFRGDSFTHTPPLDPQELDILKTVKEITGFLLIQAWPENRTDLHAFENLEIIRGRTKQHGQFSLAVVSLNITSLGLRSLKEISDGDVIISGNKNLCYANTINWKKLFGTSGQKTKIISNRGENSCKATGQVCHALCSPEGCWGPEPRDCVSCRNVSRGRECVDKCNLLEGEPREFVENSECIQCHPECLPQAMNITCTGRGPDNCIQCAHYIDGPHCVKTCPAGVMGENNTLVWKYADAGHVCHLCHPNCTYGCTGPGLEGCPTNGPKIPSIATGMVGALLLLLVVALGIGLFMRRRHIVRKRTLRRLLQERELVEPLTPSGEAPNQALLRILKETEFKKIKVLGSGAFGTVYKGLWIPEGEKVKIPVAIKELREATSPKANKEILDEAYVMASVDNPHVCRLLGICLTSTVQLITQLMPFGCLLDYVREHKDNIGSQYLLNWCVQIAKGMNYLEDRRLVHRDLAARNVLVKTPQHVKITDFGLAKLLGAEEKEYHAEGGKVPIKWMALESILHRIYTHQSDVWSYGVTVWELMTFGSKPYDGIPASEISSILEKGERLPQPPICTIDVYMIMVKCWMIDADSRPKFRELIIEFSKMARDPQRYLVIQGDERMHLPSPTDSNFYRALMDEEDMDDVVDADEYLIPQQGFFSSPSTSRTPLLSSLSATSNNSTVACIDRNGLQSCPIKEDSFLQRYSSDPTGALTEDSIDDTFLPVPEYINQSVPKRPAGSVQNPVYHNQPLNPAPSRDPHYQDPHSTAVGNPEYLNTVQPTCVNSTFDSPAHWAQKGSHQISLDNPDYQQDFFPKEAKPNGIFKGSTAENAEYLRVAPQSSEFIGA

HL-60 = assay: Cytotoxicity against human HL60 cells after 2 days by sulforhodamine B assay; assay type: functional, cell-based; conditions: HL-60, 48 h
Outline: (§1)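 Cells plated at 5 × 10⁴/mL in RPMI-1640 with 5% fetal bovine serum; next day dosed at 0.5, 5, 50, 500 and 5000 ng/mL and cultured 2 days. Survival read by sulforhodamine B staining; IC50 taken from growth curves. Standard deviations below 30%.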

A549 = assay: Cytotoxicity against human A549 cells after 2 days by sulforhodamine B assay; assay type: functional, cell-based; conditions: A549, 48 h; outline: as §1

Receptor tyrosine-protein kinase erbB-2, sequence (P04626 whole entry): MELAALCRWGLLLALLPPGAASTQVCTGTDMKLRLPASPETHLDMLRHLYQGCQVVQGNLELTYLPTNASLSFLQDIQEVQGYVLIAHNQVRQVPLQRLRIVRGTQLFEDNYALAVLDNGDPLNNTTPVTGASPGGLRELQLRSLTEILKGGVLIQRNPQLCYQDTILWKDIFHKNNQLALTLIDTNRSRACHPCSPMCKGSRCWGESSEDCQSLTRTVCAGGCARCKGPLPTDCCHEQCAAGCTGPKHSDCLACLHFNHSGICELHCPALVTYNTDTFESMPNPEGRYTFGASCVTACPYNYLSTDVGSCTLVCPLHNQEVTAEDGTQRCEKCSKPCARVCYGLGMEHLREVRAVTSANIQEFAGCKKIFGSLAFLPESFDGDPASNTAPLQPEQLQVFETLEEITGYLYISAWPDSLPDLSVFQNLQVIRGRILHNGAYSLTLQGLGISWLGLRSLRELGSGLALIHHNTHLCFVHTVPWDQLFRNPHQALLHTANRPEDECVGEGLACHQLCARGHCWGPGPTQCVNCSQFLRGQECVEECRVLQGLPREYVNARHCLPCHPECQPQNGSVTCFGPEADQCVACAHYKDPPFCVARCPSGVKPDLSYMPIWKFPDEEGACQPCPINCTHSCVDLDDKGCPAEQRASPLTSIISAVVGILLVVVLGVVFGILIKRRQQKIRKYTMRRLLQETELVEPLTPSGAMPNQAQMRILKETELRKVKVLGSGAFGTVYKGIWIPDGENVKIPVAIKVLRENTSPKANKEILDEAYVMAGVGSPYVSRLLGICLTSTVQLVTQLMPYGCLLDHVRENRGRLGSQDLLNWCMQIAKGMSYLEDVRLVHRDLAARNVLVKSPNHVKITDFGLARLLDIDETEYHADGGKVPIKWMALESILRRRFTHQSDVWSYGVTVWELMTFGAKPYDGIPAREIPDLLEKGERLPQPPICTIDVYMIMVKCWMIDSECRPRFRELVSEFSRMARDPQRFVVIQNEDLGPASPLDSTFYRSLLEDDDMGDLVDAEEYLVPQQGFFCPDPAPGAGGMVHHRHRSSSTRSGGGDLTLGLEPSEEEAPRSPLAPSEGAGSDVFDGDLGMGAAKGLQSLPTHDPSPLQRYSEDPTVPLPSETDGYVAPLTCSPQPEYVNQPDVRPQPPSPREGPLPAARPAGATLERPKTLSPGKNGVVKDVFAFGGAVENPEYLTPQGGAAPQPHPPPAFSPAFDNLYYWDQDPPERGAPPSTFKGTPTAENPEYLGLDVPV

Cc1ncnc(Nc2ccc(OCc3cccc(F)c3)c(Cl)c2)c1/C=C/c1ccc(CNCCS(C)(=O)=O)o1
IC50 [1]: > 10 µM
IC50 [2]: 0.46 µM

Cc1ncnc(Nc2ccc(OCc3cccc(F)c3)c(Cl)c2)c1C#Cc1ccc(CNCCS(C)(=O)=O)o1
IC50 [1]: > 10 µM
IC50 [2]: 0.045 µM

Cc1ncnc(Oc2ccc(OCc3ccccn3)c(Cl)c2)c1C#Cc1ccc(CNCCS(C)(=O)=O)o1
IC50 [2]: > 5 µM

Cc1ncc(C#N)c(Nc2ccc(OCc3ccccn3)c(Cl)c2)c1/C=C/c1cccc(NC(=O)/C=C/CN(C)C)c1
IC50 [1]: > 10 µM
IC50 [2]: > 5 µM

Cc1ncc(C#N)c(Nc2ccc(OCc3ccccn3)c(Cl)c2)c1/C=C/c1ccc(CNCCS(C)(=O)=O)o1
IC50 [1]: > 10 µM
IC50 [2]: > 5 µM

Cc1ncc(C#N)c(Nc2ccc(OCc3ccccn3)c(Cl)c2)c1C#Cc1ccc(CNCCS(C)(=O)=O)o1
IC50 [2]: 1.5 µM

Cc1ncc(C#N)c(Oc2ccc(OCc3ccccn3)c(Cl)c2)c1C#Cc1ccc(CNCCS(C)(=O)=O)o1
IC50 [2]: > 5 µM

CN(C)C/C=C/C(=O)Nc1ccc(-c2cncc(C#N)c2Nc2ccc(OCc3ccccn3)c(Cl)c2)cc1
IC50 (HL-60): > 10 µM
IC50 [2]: > 5 µM
IC50 (A549): > 10 µM

CN1CCN(Cc2ccc(C(=O)Nc3ccc(-c4cncc(C#N)c4Nc4ccc(OCc5ccccn5)c(Cl)c4)cc3)cc2)CC1
IC50 (HL-60): 6 µM
IC50 [2]: 2.3 µM
IC50 (A549): > 10 µM

CN(C)C/C=C/C(=O)Nc1ccc(-c2cncc(C#N)c2Nc2ccc(OCc3cccc(F)c3)c(Cl)c2)cc1
IC50 (HL-60): > 10 µM
IC50 [2]: 0.66 µM
IC50 (A549): 7 µM

CN1CCN(Cc2ccc(C(=O)Nc3ccc(-c4cncc(C#N)c4Nc4ccc(OCc5cccc(F)c5)c(Cl)c4)cc3)cc2)CC1
IC50 (HL-60): 1.8 µM
IC50 [2]: 2.5 µM
IC50 (A549): 6 µM

CN(C)C/C=C/C(=O)Nc1ccc(-c2cncc(C#N)c2Nc2ccc(F)c(Cl)c2)cc1
IC50 (HL-60): 6 µM
IC50 [2]: 3.5 µM
IC50 (A549): > 10 µM

CN1CCN(Cc2ccc(C(=O)Nc3ccc(-c4cncc(C#N)c4Nc4ccc(F)c(Cl)c4)cc3)cc2)CC1
IC50 (HL-60): 5 µM
IC50 [2]: 3 µM
IC50 (A549): > 10 µM

CC(=O)c1ccc(Nc2c(C#N)cncc2-c2ccc(NC(=O)/C=C/CN(C)C)cc2)cc1
IC50 (HL-60): > 10 µM
IC50 [2]: > 5 µM
IC50 (A549): > 10 µM

CC(=O)c1ccc(Nc2c(C#N)cncc2-c2ccc(NC(=O)c3ccc(CN4CCN(C)CC4)cc3)cc2)cc1
IC50 (HL-60): 5 µM
IC50 [2]: > 5 µM
IC50 (A549): > 10 µM

CCOc1cc([N+](=O)[O-])c(C(=O)Nc2ccc(OCc3ccccn3)c(Cl)c2)cc1NC(=O)/C=C/CN(C)C
IC50 (HL-60): 4 µM
IC50 [2]: 0.85 µM
IC50 (A549): 2.5 µM

CCOc1cc(N)c(C(=O)Nc2ccc(OCc3ccccn3)c(Cl)c2)cc1NC(=O)/C=C/CN(C)C
IC50 (HL-60): > 10 µM
IC50 [2]: 0.8 µM
IC50 (A549): > 10 µM

CCOc1cc([N+](=O)[O-])c(C(=O)Nc2ccc(OCc3ccccn3)c(Cl)c2)cc1NC(=O)c1ccc(CN2CCN(C)CC2)cc1
IC50 (HL-60): 5 µM
IC50 (A549): 3.5 µM

CCOc1cc(N)c(C(=O)Nc2ccc(OCc3ccccn3)c(Cl)c2)cc1NC(=O)c1ccc(CN2CCN(C)CC2)cc1
IC50 (HL-60): 8 µM
IC50 [2]: 1 µM
IC50 (A549): 6 µM

CCOc1cc([N+](=O)[O-])c(C(=O)Nc2ccc(OCc3cccc(F)c3)c(Cl)c2)cc1NC(=O)/C=C/CN(C)C
IC50 (HL-60): 4 µM
IC50 [2]: 2 µM
IC50 (A549): 3.5 µM

CCOc1cc(N)c(C(=O)Nc2ccc(OCc3cccc(F)c3)c(Cl)c2)cc1NC(=O)/C=C/CN(C)C
IC50 (HL-60): 6 µM
IC50 [2]: 1.5 µM
IC50 (A549): 5.5 µM

CCOc1cc([N+](=O)[O-])c(C(=O)Nc2ccc(OCc3cccc(F)c3)c(Cl)c2)cc1NC(=O)c1ccc(CN2CCN(C)CC2)cc1
IC50 (HL-60): 4.5 µM
IC50 [2]: 5.5 µM
IC50 (A549): 6 µM

CCOc1cc(N)c(C(=O)Nc2ccc(OCc3cccc(F)c3)c(Cl)c2)cc1NC(=O)c1ccc(CN2CCN(C)CC2)cc1
IC50 (HL-60): 7 µM
IC50 [2]: 5 µM
IC50 (A549): 6 µM

CCOc1cc([N+](=O)[O-])c(C(=O)Nc2ccc(F)c(Cl)c2)cc1NC(=O)/C=C/CN(C)C
IC50 (HL-60): 6 µM
IC50 [2]: 6 µM
IC50 (A549): > 10 µM

CCOc1cc(N)c(C(=O)Nc2ccc(F)c(Cl)c2)cc1NC(=O)/C=C/CN(C)C
IC50 (HL-60): > 10 µM
IC50 [2]: 4.5 µM
IC50 (A549): > 10 µM

CCOc1cc([N+](=O)[O-])c(C(=O)Nc2ccc(F)c(Cl)c2)cc1NC(=O)c1ccc(CN2CCN(C)CC2)cc1
IC50 (HL-60): 5.5 µM
IC50 [2]: 5 µM
IC50 (A549): 6 µM

CCOc1cc(N)c(C(=O)Nc2ccc(F)c(Cl)c2)cc1NC(=O)c1ccc(CN2CCN(C)CC2)cc1
IC50 (HL-60): > 10 µM
IC50 [2]: 0.8 µM
IC50 (A549): > 10 µM

CCOc1ccc(C(=O)Nc2ccc(OCc3ccccn3)c(Cl)c2)cc1NC(=O)/C=C/CN(C)C
IC50 (HL-60): > 10 µM
IC50 [2]: 1.2 µM
IC50 (A549): > 10 µM

CCOc1ccc(C(=O)Nc2ccc(OCc3ccccn3)c(Cl)c2)cc1NC(=O)c1ccc(CN2CCN(C)CC2)cc1
IC50 (HL-60): > 10 µM
IC50 [2]: 3.5 µM
IC50 (A549): 6 µM

CCOc1ccc(C(=O)Nc2nccc(-c3cccnc3)n2)cc1NC(=O)/C=C/CN(C)C
IC50 (HL-60): > 10 µM
IC50 [2]: 6 µM
IC50 (A549): > 10 µM

CCOc1ccc(C(=O)Nc2nccc(-c3cccnc3)n2)cc1NC(=O)c1ccc(CN2CCN(C)CC2)cc1
IC50 (HL-60): > 10 µM
IC50 (A549): > 10 µM

Cc1ccc(NC(=O)/C=C/CN(C)C)cc1C(=O)Nc1ccc(OCc2cccc(F)c2)c(Cl)c1
IC50 (HL-60): 5.5 µM
IC50 [2]: 0.45 µM
IC50 (A549): 7 µM

Cc1ccc(NC(=O)c2ccc(CN3CCN(C)CC3)cc2)cc1C(=O)Nc1ccc(OCc2cccc(F)c2)c(Cl)c1
IC50 (HL-60): 6 µM
IC50 [2]: 0.6 µM
IC50 (A549): 5.5 µM

Cc1ccc(NC(=O)/C=C/CN(C)C)cc1C(=O)Nc1nccc(-c2cccnc2)n1
IC50 [2]: 5 µM
IC50 (A549): > 10 µM

Cc1ccc(NC(=O)c2ccc(CN3CCN(C)CC3)cc2)cc1C(=O)Nc1nccc(-c2cccc(F)c2)n1
IC50 [2]: 6 µM
IC50 (A549): > 10 µM

Cc1ncnc(Nc2ccc(OCc3cccc(F)c3)c(Cl)c2)c1/C=C/c1cccc(NC(=O)/C=C/CN(C)C)c1
IC50 [1]: > 10 µM
IC50 [2]: > 5 µM

— ChEMBL document CHEMBL2384937, “Design, synthesis and biological evaluation of novel pyrimidine, 3-cyanopyridine and m-amino-N-phenylbenzamide based monocyclic EGFR tyrosine kinase inhibitors” (Bioorg Med Chem, 2013)
